These results are taken from ChEMBL document CHEMBL1269008, “Electron density guided fragment-based lead discovery of ketohexokinase inhibitors” (J Med Chem, 2010).

In series [1] the target is 5-hydroxytryptamine receptor 7 (Homo sapiens) (UniProt P34969). The series can be described thus: Inhibition of 5HT7 at 10 uM.
Series [2] has as its target T1, 5-hydroxytryptamine receptor 1A (Homo sapiens) (UniProt P08908).
T1 sequence (whole entry): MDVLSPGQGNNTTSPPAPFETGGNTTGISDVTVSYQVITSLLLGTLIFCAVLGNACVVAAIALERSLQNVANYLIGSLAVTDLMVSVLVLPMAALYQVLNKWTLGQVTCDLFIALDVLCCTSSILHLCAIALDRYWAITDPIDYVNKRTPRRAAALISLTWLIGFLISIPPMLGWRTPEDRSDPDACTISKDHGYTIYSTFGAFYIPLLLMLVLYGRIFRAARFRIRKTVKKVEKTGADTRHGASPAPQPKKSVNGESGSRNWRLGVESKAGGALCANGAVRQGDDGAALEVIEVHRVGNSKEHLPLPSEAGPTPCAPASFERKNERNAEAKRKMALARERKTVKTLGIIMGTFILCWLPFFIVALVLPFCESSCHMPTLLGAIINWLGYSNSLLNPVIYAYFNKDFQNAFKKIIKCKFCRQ
The series can be described thus: Inhibition of 5HT1A at 10 uM.

A further series has as its target Cytochrome P450 3A4 (Homo sapiens, UniProt P08684). In words: Inhibition of human recombinant CYP3A4. The format is ADME.
In another series the target is Cytochrome P450 2C9 (Homo sapiens, UniProt P11712). The series can be described thus: Inhibition of human recombinant CYP2C9. The format is ADME.
Cytochrome P450 2C9, sequence (P11712 whole entry): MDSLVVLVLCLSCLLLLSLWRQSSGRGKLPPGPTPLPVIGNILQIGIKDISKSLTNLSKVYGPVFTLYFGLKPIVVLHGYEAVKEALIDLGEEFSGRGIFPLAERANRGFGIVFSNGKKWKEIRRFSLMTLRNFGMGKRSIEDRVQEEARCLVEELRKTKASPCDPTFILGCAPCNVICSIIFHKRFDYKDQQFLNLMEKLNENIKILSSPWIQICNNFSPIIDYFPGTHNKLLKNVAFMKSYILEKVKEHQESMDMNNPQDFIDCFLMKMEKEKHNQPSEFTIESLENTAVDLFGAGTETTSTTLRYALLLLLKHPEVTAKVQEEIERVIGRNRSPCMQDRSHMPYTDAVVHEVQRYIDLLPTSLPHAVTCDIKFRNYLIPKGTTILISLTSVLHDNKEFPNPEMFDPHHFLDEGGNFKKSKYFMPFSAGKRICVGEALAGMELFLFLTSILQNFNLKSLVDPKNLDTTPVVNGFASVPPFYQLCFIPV
A further series has as its target Cytochrome P450 2C19 (Homo sapiens, UniProt P33261). In words: Inhibition of human recombinant CYP2C19. The format is ADME.
Series [3] is described as follows: Volume of distribution in Sprague-Dawley rat at 2 mg/kg, iv and 10 mg/kg, po. The conditions noted are these: in vivo. The format is ADME, organism-based. The gist of the method:
(§1)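 Male SPF Sprague-Dawley rats (~250 g), n=4, vehicle 20% HPBCD at pH 4.5. Dosing was 2.0 mg/kg iv into the jugular vein, with blood taken at 7 and 20 min and 1, 2, 4, 8 and 24 h. Oral arm was 10 mg/kg by gastric intubation. Parameters came from each animal's plasma profile.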

A short description of series [4]: Permeability from basolateral to apical side of human Caco-2 cells. The series is classed as ADME, cell-based. The gist of the method:
(§2)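 Caco-2 monolayers cultured 21 days on Transwells. Compound at 10 μM in HBSS with 25 mM HEPES pH 7.4, added to the apical or basolateral side. Lucifer Yellow in donor buffer checked monolayer integrity. After 1 h at 37 °C, both chambers were sampled into acetonitrile with internal standard and measured by LC-MS/MS to calculate Papp.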
For orientation: Caco-2 monolayers are a common model of the intestinal barrier.

The nature of series [5]: Oral bioavailability in Sprague-Dawley rat at 10 mg/kg. The format is ADME, organism-based. The conditions noted are these: in vivo. The gist of the method: (§3)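 Male SPF Sprague-Dawley rats (~250 g), n=4. HCl salt dissolved in 20% HPBCD, adjusted to pH 4.5 with NaOH. 10 mg/kg by gastric intubation. Blood sampled at 0.5, 1, 2, 4, 8 and 24 h. Parameters derived from each animal's plasma concentration-time profile by limited PK analysis.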

Series [6] is described as follows: Aqueous solubility of the compound in phosphate buffered saline at pH 2. The format is physicochemical.
A short description of series [7]: Aqueous solubility of the compound in […]. The series is classed as physicochemical.
The next series has as its target Cytochrome P450 2D6 (Homo sapiens, UniProt P10635). The series can be described thus: Inhibition of human recombinant CYP2D6. The series is classed as ADME.
Series [8] in a line: Aqueous solubility of the compound in water. The series is classed as physicochemical.
Series [9] in a line: Metabolic stability in human liver microsomes after 10 mins. The format is ADME, Microsome. The conditions noted are these: read-out: Stability. In general terms: Microsomes from liver hold many membrane-bound enzymes, among them those of drug oxidation.
Series [10] is described as follows: Clearance in Sprague-Dawley rat at 2 mg/kg, iv and 10 mg/kg, po. The format is ADME, organism-based. The conditions noted are these: in vivo. In a few lines:
as §1

Series [11] in a line: Metabolic stability in rat liver microsomes after 10 mins. The format is ADME, Microsome. The note with it: read-out: Stability.
The target in series [12] is 5-hydroxytryptamine receptor 2B (Homo sapiens) (UniProt P41595). In words: Inhibition of 5HT2B at 10 uM.
5-hydroxytryptamine receptor 2B (Homo sapiens), sequence (P41595 whole entry): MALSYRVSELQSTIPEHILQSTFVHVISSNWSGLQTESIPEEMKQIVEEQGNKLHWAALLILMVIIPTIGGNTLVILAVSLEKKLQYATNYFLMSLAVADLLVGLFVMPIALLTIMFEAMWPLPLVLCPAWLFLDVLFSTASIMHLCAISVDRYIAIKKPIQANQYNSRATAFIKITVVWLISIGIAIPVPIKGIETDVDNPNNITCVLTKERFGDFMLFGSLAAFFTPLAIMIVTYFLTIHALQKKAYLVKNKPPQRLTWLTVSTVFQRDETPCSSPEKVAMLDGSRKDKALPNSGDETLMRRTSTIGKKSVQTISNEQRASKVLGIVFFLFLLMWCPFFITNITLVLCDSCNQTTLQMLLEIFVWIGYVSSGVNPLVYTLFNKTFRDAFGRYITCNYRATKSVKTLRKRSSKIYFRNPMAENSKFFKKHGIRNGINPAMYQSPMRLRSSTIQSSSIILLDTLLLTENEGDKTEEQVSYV
A short description of series [13]: Permeability from apical to basolateral side of human Caco-2 cells. The format is ADME, cell-based. The gist of the method:
as §2

The nature of series [14]: AUClast in Sprague-Dawley rat at 10 mg/kg, po. The series is classed as ADME, organism-based. Also noted: time 0 - last, dose 10 mg/kg, route oral. The note with it: plasma. In a few lines: as §3
Series [15] is described as follows: Aqueous solubility of the compound in phosphate buffered saline at pH 7.4. The format is physicochemical.
Series [16] is described as follows: Inhibition of PKA at 10 uM. In a few lines: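 Commercial panel of 200 protein kinases, with compound at 10 μM and ATP at 10 μM. Percent inhibition is from a single concentration.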
A short description of series [17]: Cmax in Sprague-Dawley rat at 10 mg/kg, po. The format is ADME, organism-based. Also noted: dose 10 mg/kg, route oral. The note with it: in vivo. In a few lines:
as §3

A further series addresses T2, Cytochrome P450 1A2 (Homo sapiens, UniProt P05177).
T2 sequence (P05177 whole entry): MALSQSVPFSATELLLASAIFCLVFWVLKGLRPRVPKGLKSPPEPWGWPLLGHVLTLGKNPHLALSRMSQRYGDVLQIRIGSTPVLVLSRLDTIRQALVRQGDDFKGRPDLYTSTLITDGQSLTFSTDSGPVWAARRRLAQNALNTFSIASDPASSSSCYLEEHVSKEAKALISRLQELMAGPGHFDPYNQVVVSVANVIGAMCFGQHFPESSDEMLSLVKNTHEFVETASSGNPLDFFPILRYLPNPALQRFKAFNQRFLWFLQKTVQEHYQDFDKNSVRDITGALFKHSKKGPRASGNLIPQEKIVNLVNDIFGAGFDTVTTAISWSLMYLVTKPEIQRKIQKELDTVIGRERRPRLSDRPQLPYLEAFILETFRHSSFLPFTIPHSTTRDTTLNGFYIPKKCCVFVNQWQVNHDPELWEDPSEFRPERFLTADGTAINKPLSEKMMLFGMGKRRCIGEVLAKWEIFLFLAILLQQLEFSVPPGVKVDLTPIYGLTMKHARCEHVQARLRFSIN
The series can be described thus: Inhibition of human recombinant CYP1A2. The series is classed as ADME.

Values after ≈ are worked out from the molar mass of the structure shown.

Cytochrome P450 3A4, sequence (P08684 whole entry): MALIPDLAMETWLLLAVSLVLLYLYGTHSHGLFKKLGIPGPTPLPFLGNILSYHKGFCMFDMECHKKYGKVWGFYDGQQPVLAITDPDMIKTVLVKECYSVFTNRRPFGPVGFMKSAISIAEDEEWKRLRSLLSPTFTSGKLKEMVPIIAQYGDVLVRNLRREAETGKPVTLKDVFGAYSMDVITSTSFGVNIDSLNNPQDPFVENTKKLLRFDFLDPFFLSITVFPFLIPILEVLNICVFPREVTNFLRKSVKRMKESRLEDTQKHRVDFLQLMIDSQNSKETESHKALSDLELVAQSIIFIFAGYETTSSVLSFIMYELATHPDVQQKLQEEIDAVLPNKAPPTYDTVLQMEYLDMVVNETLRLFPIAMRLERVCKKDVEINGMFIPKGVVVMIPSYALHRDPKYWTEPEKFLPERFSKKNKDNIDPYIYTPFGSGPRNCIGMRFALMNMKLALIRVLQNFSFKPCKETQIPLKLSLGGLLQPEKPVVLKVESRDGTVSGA
Cytochrome P450 2D6, sequence (P10635 whole entry): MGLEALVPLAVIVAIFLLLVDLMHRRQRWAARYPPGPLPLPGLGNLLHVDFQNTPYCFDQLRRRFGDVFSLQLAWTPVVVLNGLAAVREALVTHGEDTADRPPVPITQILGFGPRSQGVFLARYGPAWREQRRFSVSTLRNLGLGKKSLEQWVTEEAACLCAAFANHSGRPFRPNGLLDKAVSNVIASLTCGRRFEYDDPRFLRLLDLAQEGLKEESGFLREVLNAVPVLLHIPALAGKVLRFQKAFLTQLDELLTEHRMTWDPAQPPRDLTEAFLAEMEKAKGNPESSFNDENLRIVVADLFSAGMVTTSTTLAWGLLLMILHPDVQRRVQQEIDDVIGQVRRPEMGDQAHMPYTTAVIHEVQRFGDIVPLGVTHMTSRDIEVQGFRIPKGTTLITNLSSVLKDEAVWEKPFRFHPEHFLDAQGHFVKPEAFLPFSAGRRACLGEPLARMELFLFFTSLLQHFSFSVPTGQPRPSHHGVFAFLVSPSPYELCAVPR
5-hydroxytryptamine receptor 7 (Homo sapiens), sequence (P34969 whole entry): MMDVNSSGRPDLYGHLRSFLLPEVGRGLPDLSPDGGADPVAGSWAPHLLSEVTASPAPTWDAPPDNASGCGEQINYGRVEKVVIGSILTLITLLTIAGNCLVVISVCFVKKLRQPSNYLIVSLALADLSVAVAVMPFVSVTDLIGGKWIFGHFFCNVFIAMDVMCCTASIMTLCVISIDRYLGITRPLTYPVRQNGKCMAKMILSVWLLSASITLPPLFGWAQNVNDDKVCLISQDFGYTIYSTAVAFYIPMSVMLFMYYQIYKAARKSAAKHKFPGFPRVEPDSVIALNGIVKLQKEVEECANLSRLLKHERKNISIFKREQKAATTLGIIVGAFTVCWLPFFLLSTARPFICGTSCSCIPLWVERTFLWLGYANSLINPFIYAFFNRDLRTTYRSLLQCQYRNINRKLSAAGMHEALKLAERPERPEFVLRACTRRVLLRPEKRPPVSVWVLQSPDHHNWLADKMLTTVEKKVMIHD
Cytochrome P450 2C19, sequence (P33261 whole entry): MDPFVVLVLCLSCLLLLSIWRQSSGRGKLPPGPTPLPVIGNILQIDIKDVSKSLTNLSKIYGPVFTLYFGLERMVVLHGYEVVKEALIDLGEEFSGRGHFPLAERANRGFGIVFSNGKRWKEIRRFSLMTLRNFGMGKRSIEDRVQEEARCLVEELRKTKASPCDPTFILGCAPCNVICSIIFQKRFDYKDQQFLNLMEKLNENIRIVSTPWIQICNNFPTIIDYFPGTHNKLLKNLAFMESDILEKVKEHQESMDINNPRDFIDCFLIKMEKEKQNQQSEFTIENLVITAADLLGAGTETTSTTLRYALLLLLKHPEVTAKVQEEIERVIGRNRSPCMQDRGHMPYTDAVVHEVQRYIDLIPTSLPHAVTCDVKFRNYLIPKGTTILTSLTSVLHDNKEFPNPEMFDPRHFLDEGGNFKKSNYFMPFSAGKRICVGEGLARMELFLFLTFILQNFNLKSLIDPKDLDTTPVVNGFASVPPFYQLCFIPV

Regarding `CSc1nn(-c2ccccc2)c2cc(NC(=O)C3CCNCC3)ccc12`, the inhibition (commonly the percentage by which the read-out fell short of the control) in series [1] turned out to be 95%; in series [2], 83%; in [12] it was 91%; in series [16], 99%. The IC50 on Cytochrome P450 3A4, on Cytochrome P450 2C9, at Cytochrome P450 2C19, on Cytochrome P450 2D6 and on Cytochrome P450 1A2 was more than 10 µM throughout. The compound further showed a Vd in series [3] of 8.53 L/kg. The Papp B→A (usually how fast a substance crosses the layer from the basolateral side) in series [4] amounted to 9.47 ×10⁻⁶ cm/s. In addition, the bioavailability (commonly the share of a dose that reaches the circulation, judged against a reference dose that is usually intravenous) in series [5] was 75.4%. Moreover, the solubility (in general, the dissolved amount per volume that the medium holds) in [6] worked out at 35.3 µM (≈ 12.9 µg/mL); in series [7], 40 µM (≈ 14.7 µg/mL); in [8] it was 40.7 µM (≈ 14.9 µg/mL); in series [15], 45.2 µM (≈ 16.6 µg/mL). For the same compound, the remaining at 10 min was found to be 96% in series [9] and 95% in series [11]. The compound further registered a clearance in series [10] of 11.6 mL/min/kg. Besides, the Papp A→B (commonly how fast a substance crosses the layer from the apical side) in series [13] is 1.65 ×10⁻⁶ cm/s. For the same compound, the AUC(0-t) (in general, exposure summed from dosing to a finite time, without extrapolation to infinity) in [14] was 9030 ng·h/mL. The highest level in series [17] (Cmax) was 529 ng/mL.
